Compound activity from PubChem BioAssay.
MT1-MMP act inh – inhibitors of human MT1-MMP activation. AID 651647. actives 0.061% (n = 360,000). P50281. GFP/RFP ratio change, % at 20 µM. HT1080 RFP-PRO-GFP cells, GFP/RFP ratio fluorescence, overnight; percent of plate control window, DMSO zero;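 active = GFP/RFP ratio change of at least 30% with cell ATP level not reduced by more than half and red fluorescence within 50% of control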
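system = RFP-PRO-GFP reporter HT1080 cells | dosing = 20 µM single dose, 1% DMSO | timing = overnight cell settling, then overnight compound exposure, 37 °C, 5% CO2 | read-out basis = GFP/RFP fluorescence ratio | controls = DMSO and RFP-L50D-GFP cell wells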
DSG3 Ab inh – blocks pemphigus antibody binding to human desmoglein-3; P32926; DSG3-coupled beads, scFv-anti-DSG3-GFP binding, flow cytometry; active compounds read low; binding (percent of control), % at 10 µM; actives 0.48% (n = 310,000); AID 588358;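 active = binding more than 3 SD below its plate's average and above zero; inconclusive = below that plate limit but binding exactly zero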;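 also: hits lower antibody fragment binding to DSG3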
GSK3 alpha inh – blocks human GSK-3 alpha kinase | actives 0.1% (n = 320,000) | ADP-Glo luminescence, 60 min | P49840 | inhibition, % at 10 µM;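 active = more than half of replicates show inhibition above 20%; inconclusive = some but at most half of replicates above 20% inhibition; inactive = no replicate shows inhibition above 20%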;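 also: GST-tagged GSK-3 alpha with peptide substrate and 25 µM ATP; 0% = DMSO neutral wells and 100% = GW8510 positive control wells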
Target sequence (P49840 whole entry, looked up): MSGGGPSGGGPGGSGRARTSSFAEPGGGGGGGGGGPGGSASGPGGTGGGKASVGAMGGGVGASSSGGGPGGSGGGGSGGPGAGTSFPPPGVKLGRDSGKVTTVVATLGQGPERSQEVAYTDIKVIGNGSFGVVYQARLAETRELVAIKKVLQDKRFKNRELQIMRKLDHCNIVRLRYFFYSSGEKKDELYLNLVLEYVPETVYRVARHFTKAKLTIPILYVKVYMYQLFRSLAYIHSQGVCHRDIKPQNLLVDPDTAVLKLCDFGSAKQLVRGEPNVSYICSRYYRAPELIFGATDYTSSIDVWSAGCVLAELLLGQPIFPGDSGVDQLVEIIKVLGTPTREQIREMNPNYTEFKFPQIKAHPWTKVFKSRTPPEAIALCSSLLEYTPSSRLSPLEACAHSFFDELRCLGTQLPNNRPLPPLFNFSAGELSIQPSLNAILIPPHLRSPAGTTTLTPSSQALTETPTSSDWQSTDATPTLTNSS
GSK3B inh – human GSK3beta kinase inhibition; activity score (negative = inhibition), % at 10 µM; AID 2097; GST-GSK3beta kinase, ADP-Glo luminescence, 60 min; active compounds read low; P49841; actives 0.038% (n = 300,000);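 active = more than half of replicate wells score below -50%, meaning over 50% inhibition versus plate controls; inconclusive = some replicates but at most half score below -50%; inactive = no replicate scores below -50%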;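 also: 0% = median DMSO wells and -100% = median GW8510 positive control wells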
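Assay system: GST-tagged human GSK3beta kinase, cell-free; Input: 1.6 ng GSK3beta; Medium: Tris/MgCl2 kinase buffer; Timing: 60 min enzyme reaction, room temperature; Signal: ADP-Glo luminescence quantifying ADP generated by kinase; Evaluation: score relative to plate controls; Benchmarks: DMSO neutral wells and GW8510 at 20 µM as positive.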
STK33 inh – inhibitors of human STK33 kinase. inhibition, % at 10 µM. purified STK33, MBP phosphorylation, ADP-Glo luminescence. actives 0.073% (n = 320,000);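 active = inhibition at or above 25%, using the most active replicate where run in duplicate; inactive = inhibition below 25%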
An asterisk follows results filed as active; u = inconclusive; x = no result shown. Most compounds without a hit are left out; they make up all but 0.63% or so of the library.

SMILES	MT1-MMP act inh	DSG3 Ab inh	GSK3 alpha inh	GSK3B inh	STK33 inh
Nc1c(-c2cccs2)cnn1-c1nc(-c2ccc(F)cc2)cs1	3	-16*	0	1	-1
C(=N\Nc1ncnc2nc[nH]c12)/c1cccs1	4	99	43	-49	5
COc1ccc(-n2c(SCC(=O)Nc3nccs3)nnc2-c2ccc(Cl)cc2)cc1	x	-1.0*	x	x	x
O=C(CCl)Oc1ccc2occ(C(=O)c3cccs3)c2c1	-2	102	70*	-72*	3
CC(=O)N(CCc1ccccc1)c1ccc2c(c1)C1CC2CCN1C(=O)OCc1ccccc1 (stereo unspecified)	-20	x	x	x	x
O=C(NCc1ccccc1)c1cc(C2CCCN(S(=O)(=O)c3cccs3)C2)on1 (stereo unspecified)	1	x	x	x	x
NC(=O)c1ccccc1N/C=C/C(=O)c1ccco1	-11	96	x	-3	-2
CCOc1ccc(-c2csc(NC(=O)c3cccc(N4C(=O)CCC4=O)c3)n2)cc1	3	57*	-1	0	0
O=C(CNC(=S)NC(=O)c1cccs1)c1ccccc1	-3	107	0	5	-2
CC1(C)CC(=O)C(C(O)c2ccc([N+](=O)[O-])cc2)C(C)(C)N1 (stereo unspecified)	3	99	-2	-2	1
CNC(=O)c1cc2cccc(OC)c2oc1=O	4	107	1	0	0
O=C1NC2c3ccccc3C(=O)N2c2c1cnn2-c1ccccc1 (stereo unspecified)	0	104	12	0	28*
Cc1sc(NC(=O)CSc2nnc3scc(-c4ccccc4)n23)c(C#N)c1C	-7	84*	2	2	0
CN1/C(=C\C=N\NC(=O)c2cccnc2)C(C)(C)c2ccccc21	-5	94	1	0	0
Cc1ccc(NC(=O)Nc2ccc3c(c2)OCO3)nc1	4	6.9*	-1	-2	0
Cc1ccc(-n2sc3cc(F)ccc3c2=O)c(C)c1	20	63*	x	x	x
CCOc1ccc(N2C(=O)CNC2=S)cc1	-9	113	-5	1	-1
CCCCOc1ccc(C(C)NC(=O)CCS(=O)(=O)Cc2ccccc2Cl)cc1 (stereo unspecified)	2	13*	0	1	-2
COc1ccc(C(=O)C2CCN(C(=S)NCCc3ccc(OC)c(OC)c3)CC2)cc1	12	-9.4*	-3	0	-2
O=C(c1cc2cc3ccc(Cl)cc3nc2o1)N1CCN(Cc2ccc3c(c2)OCO3)CC1	-1	59*	x	x	x
OCCN1CN=C(Nc2nc3ccccc3s2)NC1	-7	103	1	3	1
CN(Cc1ccccc1)C(=O)[C@@H]1CCCN1C(=O)[C@@H]1CCCN1C(=O)c1cccc(Cl)c1	6	x	x	x	x
CCCCCCCCN1C(=O)[C@H](CC(=O)NCC2CCCCC2)C[C@@]2(C(=O)OCC)CCC=C12	-3	x	x	x	x
CC(=O)Nc1cc(=O)c2cccnc2[nH]1	-12	73*	x	x	x
COCCNC(=O)C1(C)CCCN(Cc2cn(C)c3ccccc23)C1 (stereo unspecified)	0	x	x	x	x
SMILES	MT1-MMP act inh	DSG3 Ab inh	GSK3 alpha inh	GSK3B inh	STK33 inh
CN(C(=O)c1ccc(Oc2ccc([N+](=O)[O-])cc2)cc1)C1CCCCC1	3	92*	0	6	-1
CN1OC[C@@H]2CN(S(=O)(=O)c3cc(Cl)cc(Cl)c3)[C@H](c3ccc(-c4ccc(C#N)cc4)cc3)C[C@@H]21	-4	x	x	x	x
N#CC1=C(SCc2ccccc2)NC(=O)CC1c1cccc(O)c1 (stereo unspecified)	1	83*	1	4	0
Cc1cccc(Nc2nc(NCCCN3CCOCC3)nc(N)c2[N+](=O)[O-])c1	-7	123	75*	-74*	5
O=C(COc1ccc(F)cc1)Nc1ccc2c(c1)OCCO2	3	112	0	2	0
O=C(NC1CCCC1)C(C1CC1)n1c(-c2ccccn2)nc2ccccc21 (stereo unspecified)	5	x	x	x	x
COc1cc(C(=O)NCC2CCCO2)ccc1OCc1ccc(Cl)cc1Cl (stereo unspecified)	4	81*	3	1	1
Cc1cc(C)n(Cc2ccc(C(=O)O)cc2)n1	3	87	-7	1	-2
CCc1c(C)c(C#N)c2nc3ccccc3n2c1NCc1ccccn1	0	x	81*	0	4
COc1ccc(NC(=O)c2ccc3c(c2)S(=O)(=O)c2ccccc2C3=O)cc1	5	83*	-1	0	2
CC(C)(C)NC(=O)C(c1ccccc1F)n1c(=O)c(-c2ccccc2)nc2ccccc21 (stereo unspecified)	2	x	x	x	x
Cc1ccc([C@H]2C(C(=O)O)=CCN2S(=O)(=O)c2ccc(C)cc2)cc1	-2	x	x	x	x
Nc1[nH]c(C(=O)c2ccccc2)c(-c2cccc3ccccc23)c1C(=O)NCc1ccccc1	0	x	x	x	x
Cc1cc(C)n(-c2nc3ccccc3nc2N2CCN(S(=O)(=O)c3ccc4ccccc4c3)CC2)n1	-24	89*	-2	-1	1
CN(C(=O)c1cccc(NC(=O)Cc2ccc([N+](=O)[O-])cc2)c1)C1CCCCC1	1	98	-3	x	-1
Brc1cccc(CSc2nnc(-c3ccncc3)o2)c1	-12	99	59*	-70*	2
CCOC(=O)[C@]12CCC=C1N(CCC1=CCCCC1)C(=O)[C@H](CC(=O)NCCCCc1ccccc1)C2	2	x	x	x	x
CN(c1ncnc(N)c1[N+](=O)[O-])C1CCS(=O)(=O)C1 (stereo unspecified)	-12	96	55*	-37	-1
Cc1ccc(CS(=O)Cc2ccc(C(=O)N3CCN(c4ccc(F)cc4)CC3)o2)cc1 (stereo unspecified)	-2	99	0	1	0
Cc1ccc(S(=O)(=O)N(C)c2ccc(C(=O)NCC(c3ccccc3)N3CCCC3)cc2)cc1 (stereo unspecified)	7	117	x	x	x
CCOC(=O)c1cc(OCC)c2c(ccc3cc(OC)ccc32)n1	1	103	x	x	x
COc1ccc(OC[C@@H](O)CNC(=O)c2cccc3c2C(=O)c2ccc(-c4ccc(F)cc4OCc4ccccc4)cc2S3(=O)=O)cc1	5	60*	-56	x	-1
CC(C)(C)C1=NN=C2c3ccccc3C(=O)C21 (stereo unspecified)	-4	99	10	-3	30*
O=C1[C@H]2[C@@H](c3ccc(Cl)cc3)N3C(=O)N(c4cccc(Br)c4)C(=O)[C@@]3(Cc3ccc(Cl)cc3)[C@H]2C(=O)N1C1CCCCC1	-5	98	-2	-1	0
C[C@H](O)[C@@H]1C(=O)N2CCc3c([nH]c4ccccc34)[C@@H]2C[C@@H]1N(C)C(=O)c1cc(Cl)cc(Cl)c1	-1	x	x	x	x
CC(=O)c1sc(-c2ccccc2)cc1NS(=O)(=O)c1ccccc1	-1	75*	1	1	-1
O=c1c2cc(-c3ccccc3)sc2ncn1-n1cccc1	-9	82*	-1	0	0
